Published values gathered from unrelated publications.
Protocols differ between the studies behind these lines.
rep papain-like protease: Replicase polyprotein 1ab, papain-like protease (rep, Severe acute respiratory syndrome coronavirus 2, UniProt P0DTD1)
ADRA1A: Alpha-1A adrenergic receptor (ADRA1A, Homo sapiens, UniProt P35348)
rep helicase: Replicase polyprotein 1ab, helicase (rep, Severe acute respiratory syndrome coronavirus 2, UniProt P0DTD1)
MAOA: Amine oxidase [flavin-containing] A (MAOA, Homo sapiens, UniProt P21397)

CCC(C(=O)Nc1cc(NC2CCOC2)ccc1C)n1cc(Cl)cc2nc(SCc3ccc(F)cc3)nc1-2 (stereo not shown) — IC50 (rep papain-like protease; enzyme activity; inhibitor): 0.169 µM
COC(=O)c1cc(N(C)C(=O)c2ccn3ncc(-c4ccc(C(=O)O)cc4)c3c2)ccc1Cl — IC50 (ADRA1A; cell-free assay): > 30 µM
CCCNC(=O)[C@H]1O[C@@H]1C(=O)N[C@H](C(=O)N1CCC[C@H]1C(=O)O)[C@@H](C)CC — IC50 (rep papain-like protease; enzyme activity; inhibitor; FRET): 170 µM
CSCCNc1nc(SCCC(F)(F)F)nc2c1ncn2[C@@H]1O[C@H](COP(=O)(O)OP(=O)(O)C(Cl)(Cl)P(=O)(O)O)[C@@H](O)[C@H]1O — IC50 (rep helicase; enzyme activity; inhibitor): > 100 µM
CCC(C(=O)Nc1cc(NC2COC2)ccc1C)n1cc(F)cc2nc(SCc3ccc(F)cc3)nc1-2 (stereo not shown) — IC50 (rep papain-like protease; enzyme activity; inhibitor): 0.436 µM
Cc1cc(Nc2ncc(Cl)c(Nc3ccccc3S(=O)(=O)C(C)C)n2)c(OC(C)C)cc1C1CCNCC1 — IC50 (rep papain-like protease; enzyme activity; inhibitor; FRET): 19.5 µM
Brc1ccc2c(c1)C(c1ccccn1)=NCc1c(-c3cnco3)ncn1-2 — Ki (Translocator protein (Tspo, Rattus norvegicus, UniProt P16257); ligand displacement; radioligand): 0.331 µM
C#CCN(C)CCCCCCOc1cccc(CN(C)c2c3c(nc4ccc(C)cc24)CCCC3)c1 — IC50 (MAOA; enzyme activity; inhibitor; fluorescence): 4.87 µM
CCCC(C(=O)Nc1cc(NC2CNC2)ccc1C)n1cccc2nc(SCc3ccc(F)cc3)nc1-2 (stereo not shown) — IC50 (rep papain-like protease; enzyme activity; inhibitor): 1.48 µM
C#CCN(C)CCCCCCCCOc1cccc(CN(C)c2c3c(nc4ccc(F)cc24)CCCC3)c1 — IC50 (MAOA; enzyme activity; inhibitor; fluorescence): 61.3 µM
CNC(=O)c1ccc(-c2cnn3ccc(C(=O)N(C)c4ccc(Cl)c(C(=O)OC)c4)cc23)cc1 — IC50 (ADRA1A; cell-free assay): > 30 µM
COc1ccc2cc1Oc1ccc(cc1)C[C@H]1c3c(cc4c(c3Oc3cc5c(cc3OC)CCN(C)[C@@H]5C2)OCO4)CCN1C — IC50 (rep helicase; enzyme activity; inhibitor): 4.5 µM
C#CCN(C)CCOc1cccc(CN(C)c2c3c(nc4ccccc24)CCCC3)c1 — IC50 (MAOA; enzyme activity; inhibitor; fluorescence): 10.3 µM
